For 24 molecules, logP results are on record in ChEMBL document CHEMBL1122416, “An extension of the f-fragment method for the calculation of hydrophobic constants (log P) of conformationally defined systems” (J Med Chem, 1983).

The first series in a line: Partition coefficient (logP). Format: physicochemical. To be noted: octanol/water. In outline:
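Shake-flask partitioning of the neutral amine species between 1-octanol and 0.1 N NaOH. Both phases were analysed by gas chromatography on 10% Apiezon L with 2% KOH on 80-100 mesh Chromosorb WAW. Observed log P was taken from the phase distribution.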
The logP is a log measure of how a compound divides between an organic and an aqueous phase. For `NC1C2CC[C@H]1c1ccccc12` (stereo in doubt; 19), the log partition coefficient (logP) is on record as 2.08. As to `CNC1C2CC[C@H]1c1ccccc12` (stereo in doubt; 11), the logP stood at 2.47.

The series is the same for the next values; noted with them: octanol/water; read-out: logP.
On to `N[C@H]1CC2C[C@@H]1c1ccccc12`, for which the logP is 2. Consider `CN[C@@H]1CC2C[C@@H]1c1ccccc12`, for which the logP was found to be 2.41. In the case of `CN[C@@H]1CC2CC[C@@H]1c1ccccc12`, the logP was 2.68. With `NC1C2CC[C@H]1c1ccccc12` (stereo in doubt; 17), the logP amounted to 2.13.

In the case of `CCCN[C@H]1CC2C[C@@H]1c1ccccc12`, the log partition coefficient (logP) stood at 3.13.

For the molecule `N[C@H]1CC2O[C@@H]1c1ccccc12`, the logP was determined as 0.4.

On to `CN[C@H]1CC2O[C@@H]1c1ccccc12`, for which the logP is 0.59.

As to `CN[C@H]1CC2C[C@@H]1c1ccccc12`, the logP came to 2.32. As to `CCN[C@H]1CC2C[C@@H]1c1ccccc12`, the logP worked out at 2.62. For `CNC1C2CC[C@H]1c1ccccc12` (stereo in doubt; 13), the logP was found to be 2.37. Regarding `N[C@H]1CC2C[C@@H]1c1ccc(C(F)(F)F)cc12`, the logP amounted to 2.91. Regarding `CCN[C@@H]1CC2C[C@@H]1c1ccccc12`, the logP stood at 2.72. `N[C@H]1CC2CC[C@@H]1c1ccccc12`: the logP was found to be 2.29.

For `N[C@@H]1CC2C[C@@H]1c1cc(C(F)(F)F)ccc12`, the logP came out at 3.19. As for `N[C@@H]1CC2O[C@@H]1c1ccccc12`, the logP is 0.75. Consider `N[C@H]1CC2C[C@@H]1c1cc(C(F)(F)F)ccc12`, for which the logP was 2.85.

Turning to `CCCN[C@@H]1CC2C[C@@H]1c1ccccc12`, the logP worked out at 3.3. In the case of `N[C@@H]1CC2CCC1c1ccccc12` (some centres undefined), the logP was determined as 2.32. `N[C@@H]1CC2C[C@@H]1c1ccc(C(F)(F)F)cc12`: the logP came out at 3.21. Still for that read-out and setting: the figure for `N[C@@H]1CC2C[C@@H]1c1ccccc12` is 2.09; for `CN[C@@H]1CC2O[C@@H]1c1ccccc12` it is 0.91. On the same count and under the same terms, the figure for `CN[C@H]1CC2CC[C@@H]1c1ccccc12` is 2.59.
